Where a name gives a salt, the structure may show the parent alone.
Tests used:
[1] = biological target: Intestinal-type alkaline phosphatase (Bos taurus) (UniProt P19111); test: Inhibition of bovine intestinal alkaline phosphatase assessed as residual enzyme activity at 0.1 mM in presence of 1% DMSO at pH 10.4 at 37 degC relative to untreated control
In short: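 Screening in 25 mM piperazine, 25 mM glycylglycine, 5 mM MgCl2, 5 µM ZnCl2, pH 10.4, 37 °C. BIAP (0.1–0.3 µg/mL) preincubated 10 min with 0.1 mM compound (final DMSO 1% v/v), no substrate. Reaction started with 0.05 mM pNPP; read at 420 nm (ε 18.6 cm⁻¹ mM⁻¹). Activity given relative to inhibitor-free control; sample-to-sample error 5%.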

Sus scrofa [2] = species on record: Sus scrofa; test: Inhibition of porcine kidney tissue non-specific alkaline phosphatase assessed as residual enzyme activity at 0.4 mM in presence of 1% DMSO at pH 10.4 at 37 degC relative to untreated control
Sus scrofa [3] = species on record: Sus scrofa; test: Inhibition of porcine kidney tissue non-specific alkaline phosphatase assessed as residual enzyme activity at 0.4 mM in presence of 4% DMSO at pH 10.4 at 37 degC relative to untreated control
[4] = Inhibition of porcine kidney tissue non-specific alkaline phosphatase at pH 7.8 at 37 degC; parameters: species or system Sus scrofa

Sequence of Intestinal-type alkaline phosphatase (Bos taurus) (P19111 20-506 limits assumed): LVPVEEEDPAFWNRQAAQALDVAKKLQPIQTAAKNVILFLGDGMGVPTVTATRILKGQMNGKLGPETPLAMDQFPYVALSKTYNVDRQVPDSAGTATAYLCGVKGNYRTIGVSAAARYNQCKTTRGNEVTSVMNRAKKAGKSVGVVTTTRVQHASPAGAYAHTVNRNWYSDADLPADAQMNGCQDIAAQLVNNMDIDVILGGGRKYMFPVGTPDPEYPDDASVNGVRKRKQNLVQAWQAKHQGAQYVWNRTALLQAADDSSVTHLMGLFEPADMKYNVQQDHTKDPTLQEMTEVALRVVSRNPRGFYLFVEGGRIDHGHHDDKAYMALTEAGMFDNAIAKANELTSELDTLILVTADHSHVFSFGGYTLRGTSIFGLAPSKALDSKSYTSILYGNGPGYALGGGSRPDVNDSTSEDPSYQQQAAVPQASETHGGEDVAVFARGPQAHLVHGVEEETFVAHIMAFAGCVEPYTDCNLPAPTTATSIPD

Structure (SMILES)	Activity [1] [%]	Activity (Sus scrofa [2]) [%]	Activity (Sus scrofa [3]) [%]	Ki [4] [µM]
FC(F)c1c(-c2cccnc2)sc2ccccc12	103	79		
c1ccc2c(C3CN4CCSC4=N3)csc2c1 (stereo not given)	100		19	135
c1ccc([C@H]2CN3CCSC3=N2)cc1 [LEVAMISOLE HYDROCHLORIDE]	99		10	93
c1ccc(Oc2csc3ccccc23)cc1	104		89	
Clc1cccc(-c2cc3ccccc3s2)c1	95		96	
COc1c(-c2cccnc2)sc2ccccc12	112		44	
N#Cc1ccc(Oc2c[s+]([O-])c3ccccc23)cc1 (stereo not given)	106		67	

Results, then the compound that gave them:

Activity [1] [%]	Activity (Sus scrofa [2]) [%]	Activity (Sus scrofa [3]) [%]	Ki [4] [µM]	Structure (SMILES)
116		100		FC(F)(F)COc1cc2ccccc2s1
93		70		Nc1ccccc1-c1cc2ccccc2s1
92		105		N#Cc1ccc(-c2sc3ccccc3c2C=O)cc1
105		83		NCc1ccc(Oc2csc3ccccc23)cc1
99		100		N#Cc1ccccc1-c1sc2ccccc2c1N1CCCCC1
105		94		COc1ccc(-c2sc3ccccc3c2Oc2ccccc2)cc1
99		11	85	C1=CN2CC(c3csc4ccccc34)N=C2S1 (stereo not given)
129		101		COc1cc(Oc2csc3ccccc23)cc(OC)c1OC
108		88		O=[N+]([O-])c1ccccc1-c1sc2ccccc2c1-c1ccccc1[N+](=O)[O-]

— ChEMBL document CHEMBL1152630, “Synthesis and evaluation of benzo[b]thiophene derivatives as inhibitors of alkaline phosphatases” (Bioorg Med Chem, 2009)
